The source made the active and inactive calls.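 The calls were made as follows: active = macrophage DAGL beta lipase probe labeling falls at least half after a 5 mg/kg dose in mice; inactive = 5 mg/kg yields less than half inhibition.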

Sequence of Diacylglycerol lipase-beta (Mus musculus) (Q91WC9 whole entry, looked up): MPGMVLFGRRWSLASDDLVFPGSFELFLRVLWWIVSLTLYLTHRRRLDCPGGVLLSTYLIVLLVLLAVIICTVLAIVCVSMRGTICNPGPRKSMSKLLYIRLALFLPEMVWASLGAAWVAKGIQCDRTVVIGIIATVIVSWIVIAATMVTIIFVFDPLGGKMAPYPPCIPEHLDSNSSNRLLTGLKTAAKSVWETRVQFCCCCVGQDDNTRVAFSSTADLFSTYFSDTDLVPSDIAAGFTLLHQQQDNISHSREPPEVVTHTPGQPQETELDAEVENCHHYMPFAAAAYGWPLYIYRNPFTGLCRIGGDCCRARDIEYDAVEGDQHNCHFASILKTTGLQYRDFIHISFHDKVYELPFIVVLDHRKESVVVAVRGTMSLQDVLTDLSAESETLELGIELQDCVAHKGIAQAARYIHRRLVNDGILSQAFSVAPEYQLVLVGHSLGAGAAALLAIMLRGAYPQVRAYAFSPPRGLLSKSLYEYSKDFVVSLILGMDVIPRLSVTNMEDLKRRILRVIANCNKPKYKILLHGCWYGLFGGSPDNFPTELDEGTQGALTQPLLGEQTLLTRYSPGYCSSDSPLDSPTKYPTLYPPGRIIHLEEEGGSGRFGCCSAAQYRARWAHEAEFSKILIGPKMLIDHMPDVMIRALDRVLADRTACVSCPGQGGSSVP

The experiment has as its target Diacylglycerol lipase-beta (Mus musculus) (UniProt Q91WC9). Kind of experiment: in vivo DAGLb inhibition in mouse macrophages, late-stage follow-up, in vivo study, gel ABPP, in-gel fluorescence, peritoneal macrophages (AID 602345). The following applies: C57 mice i.p., peritoneal macrophage DAGLb, gel ABPP HT-01. The procedure, abridged: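 Test system – DAGLb in peritoneal macrophage membranes from thioglycollate-elicited C57 mice · Dosing – intraperitoneal 5, 10 or 20 mg/kg in saline/PEG300/ethanol (18/1/1) · Schedule – 4 h in vivo exposure, 30 min probe step at 37 °C · Measured by – SDS-PAGE in-gel fluorescence · Control set – vehicle-dosed mice as uninhibited reference · Repeats – n of 2 mice per group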
For `COc1ccccc1-c1ccc(-c2cn(C(=O)N3CCCCC3Cc3ccccc3)nn2)cc1` (stereo not drawn), the outcome was active.

On to `O=C(N1CCCCC1Cc1ccccc1)n1cc(-c2ccc(-c3ccccc3)cc2)nn1` (stereo not drawn), for which the outcome was active.

As for `O=C(N1CCCCC1Cc1ccccc1)n1cc(-c2ccc(-c3ccccc3C(F)(F)F)cc2)nn1` (stereo not drawn), the result was active.

Source of the values: PubChem BioAssay AID602345 (The Scripps Research Institute Molecular Screening Center, 2012).
